Assay outcomes deposited in PubChem by several laboratories.
Mdm2-MdmX inh: inhibitors of human Mdm2/MdmX interaction; O15151+Q00987; SaOS-2 split-luciferase Mdm2/MdmX complementation, luminescence; inhibition, % at 8 µM; 3% of 330,000 active; AID 485346;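 active = inhibition of at least 50% at 8 µM in the primary screen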
Beta apoptosis: beta cell apoptosis inhibition | INS-1E cytokine-induced death, ATP luminescence, 48 h; percent of positive-control rescue, neutral wells zero | protection from apoptosis, % (concentration not given with the values) | 0.8% of 300,000 active | AID 435005;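 active = Every replicate reaches about 75%, or at least half do and their mean reaches it too, limit read from the data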;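 also: 0% = cytokine-treated negative control wells and 100% = positive control rescue; higher means more ATP so stronger rescue from cytokine killing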
CHOP UPR activ: activators of apoptotic arm of unfolded protein response (CHOP); CHO-CHOP luciferase reporter, UPR activation, luminescence; percent of tunicamycin response over DMSO baseline; activation, % at 10 µM; 0.34% of 330,000 active;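 active = at 10 µM dose, activation of 40% or more, normalized to positive control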;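 also: 100% = tunicamycin at 10 µg/mL and 0% = DMSO alone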
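Material: CHO-CHOP cells, stable luciferase reporter of PERK-eIF2a-CHOP signalling; quantity: 500 reporter cells seeded per well; buffer or medium: F12 medium containing 10% fetal bovine serum; compound: one dose, 10 µM in 0.5% DMSO; incubation: 6 h compound treatment, 37 °C; measured by: Steady-Glo luciferase luminescence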
XBP1 UPR activ: adaptive UPR (XBP1) activation; CHO-XBP1 luciferase reporter, IRE1-XBP1 UPR activation, luminescence; percent of tunicamycin response, DMSO as zero; activation, % at 20 µM; 0.33% of 330,000 active;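 active = versus positive control, 20 µM dose yields 30% or more activation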;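 also: 100% = tunicamycin at 10 µg/mL and 0% = DMSO only wells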
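incubation = overnight seeding at 37 °C, 6 h compound treatment at 37 °C | assay system = CHO-XBP1 cells stably carrying IRE1-XBP1-driven luciferase reporter | input = 1000 cells per well | detection = luciferase luminescence | dosing = single point, 20 µM final compound, 1% DMSO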
SKKanGAS inh: SKKanGAS growth inhibition; 1.3% of 300,000 active; S. pyogenes SKKanGAS, kanamycin growth, BacTiter-Glo, 6 h; inhibition, % at 7.5 µM; AID 1662;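 active = mean replicate score, as percent of positive control median, at least 50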;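 also: strain carries kanamycin resistance gene driven by streptokinase promoter and grows in 40 µg/ml kanamycin; loss of luminescence reflects streptokinase promoter inhibition or plain growth inhibition; 0% = median of DMSO wells and 100% = positive control at its reference dose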
CSC inhib: cancer stem cell inhibition; cancer stem cell-like cells viability, luminescence; AID 2717; inhibition, % at 7.5 µM; 1.1% of 300,000 active; in the data active = inhibition above about 75%; tested in HMLE shEcad cells
XBP1 UPR conf: confirmation of adaptive unfolded protein response (XBP1) activators. shares compounds with XBP1 UPR activ. CHO-XBP1 IRE1-XBP1 luciferase reporter, luminescence. activation, % at 20 µM. 63% of 1,000 active;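 active = reporter signal at least 30% of the positive control's activation in two or more of four replicate wells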;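 also: plate controls were DMSO negative control for no effect and tunicamycin 10 µg/mL positive control for full effect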
Mdm2 MdmX conf: human Mdm2/MdmX binding inhibition, confirmed; 55% of 10,000 active; shares compounds with Mdm2-MdmX inh; luminescent assay; inhibition, % at 8 µM; in the data active = inhibition above about 40%
Full FLuc ctr: counter-screen for Mdm2/MdmX inhibitors: full-length luciferase; shares compounds with Mdm2-MdmX inh; SaOS-2 full-length luciferase counterscreen, luminescence; inhibition, % at 8 µM; 77% of 6,200 active; AID 504607;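 active = mean inhibition at 8 µM reaching about 37%, which flags the compound as non-specific, limit read from the data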;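 also: p53-null SaOS-2 cells with luciferase driven by a doxycycline-inducible promoter; compound on cells about two nights before reading with doxycycline added after day one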
The depositor's hits bear a star; nt = no result given. Hits are enriched below; roughly 4.8% of the tested compounds scored in any of these assays.

SMILES	Mdm2-MdmX inh	Beta apoptosis	CHOP UPR activ	XBP1 UPR activ	SKKanGAS inh	CSC inhib	Mdm2 MdmX conf	Full FLuc ctr	others
c1ccc(-c2cc(-c3ccccc3)[n+](-c3ccccc3)c(-c3ccccc3)c2)cc1	89*	113*	-1	2	27	37	92*	56*
C[C@@H]1CC[C@@]2(NC1)O[C@H]1C[C@H]3[C@@H]4CC=C5C[C@@H](O)CC[C@]5(C)[C@H]4CC[C@]3(C)[C@H]1[C@@H]2C	58*	-3	0	-2	-1	8	10	nt
O=C(NCCN1CCCCC1)c1ccc(Cl)nc1Cl	9	-5	-1	0	0	-4	nt	nt
CC(C)[C@H]1CC2C3CC=C4C[C@@H](O)CC[C@]4(C)C3CC[C@]2(C)[C@H]1O (stereo not given in full)	1	5	-1	-5	nt	16	nt	nt
Nc1ccc(CCN2CCCC2)cc1	-6	3	3	-5	6	-8	nt	nt
CCCCn1c(=O)c(C(=O)Nc2ccc(C)cn2)c(O)c2ccccc21	19	3	15	7	6	-24	nt	nt
CCOC(=O)CN1C(=O)C2(C(C#N)=C(N)Oc3ccccc32)C(C(=O)OC)=C1C (stereo not given)	20	-2	2	1	-6	-3	nt	nt
COC(=O)C1=C(c2ccc(-c3ccccc3)c(F)c2)C[C@@H]2CC[C@H]1N2C(=O)NCCOc1ccccc1Cl	42	3	2	-5	nt	27	nt	nt
c1ccc(CCCN2CCN(CCOC(c3ccccc3)c3ccccc3)CC2)cc1	50*	14	-2	-10	-2	69	34	80*
O=C(N/N=C/c1c(O)n(CCc2ccccc2)c(=O)[nH]c1=O)c1ccccc1	-12	-1	9	0	55*	3	nt	nt
N=c1n(CCO)c2ccccc2n1Cc1ccccc1	-2	2	-1	-5	-2	-6	nt	nt
CCOc1ccc(-c2c(C)n(-c3ccc(OCC)cc3)c3[n+]2CCCCC3)cc1	88*	nt	12	-1	3	34	87*	49*
O=C(COc1ccc2ccc(=O)oc2c1)N1CCC(C(=O)O)(c2ccccc2)CC1	-7	-5	2	2	4	-7	nt	nt
COC(=O)C1=C(c2cccc(C#N)c2)C[C@@H]2CC[C@H]1N2C(=O)N1CCc2cc(OC)c(OC)cc2C1	11	-6	0	-3	nt	-9	nt	nt
COC(=O)C1=C(c2ccc(F)cc2OCc2ccccc2)C[C@@H]2CC[C@H]1N2C(=O)NC1CCN(Cc2ccccc2)CC1	76*	0	1	3	nt	14	37	60*
CCOC(=O)c1ccc(-[n+]2c(-c3ccccc3)cc(-c3ccccc3)cc2-c2ccccc2)cc1	93*	123*	12	-2	2	11	61*	24
CC(C)(O)/C=C/C(=O)[C@](C)(O)C1[C@H](O)C[C@@]2(C)C3CC=C4C(C[C@H](O)[C@@H](O)C4(C)C)[C@]3(C)C(=O)C[C@]12C (stereo not given in full)	98*	52	4	-2	nt	53	94*	7
C[C@]12CCC3C(CC[C@H]4C[C@H](OC(=O)c5cccnc5)CC[C@]34C)C1CCC2=O (stereo not given in full)	24	12	-1	-2	nt	20	nt	nt
CCCCN=C[C@]12CCC(O)CC1(O)CCC1[C@@H]2CC[C@]2(C)[C@H](C3C=CC(=O)O3)CCC12O (stereo not given in full)	59*	-10	-3	-4	-3	99*	70*	50*
COc1cc(/C=C/c2nc3ccccc3c(=O)n2-c2ccccc2O)ccc1O	69*	-1	5	6	27	-2	18	nt
COc1ccc(CCNC(=O)c2c(N)n(CCN3CCOCC3)c3nc4ccccc4nc23)cc1	76*	1	3	1	50*	42	8	nt
COC(=O)C1=C(c2ccccc2OCc2ccccc2)C[C@@H]2CC[C@H]1N2C(=O)NC1CCN(Cc2ccccc2)CC1	51*	7	2	0	nt	12	18	nt
COc1ccc(-n2c(O)c(C(C)=NC3CC3)c(=O)[nH]c2=O)cc1	7	-9	-1	-7	3	nt	nt	nt
O=c1[nH]c(O)c(C=Nc2ccccc2Oc2ccccc2)c(=O)[nH]1	10	-5	0	-2	1	3	nt	nt
COc1ccc(O)c2c(=O)c3c(OC)cc4c(c3oc12)C1C=COC1O4 (stereo not given)	74*	24	2	7	28	36	63*	42*
COc1ccc(CNCCc2c(C)[nH]c3ccc(OC(F)(F)F)cc23)c(OC)c1	87*	88*	6	1	-1	16	53*	52*
CC(c1ccccc1)[n+]1ccccc1 (stereo not given)	3	3	0	-1	0	0	nt	nt
O=C1NC(=O)N(c2cccc(Br)c2)C(=O)/C1=C/c1ccsc1	9	2	-1	-3	7	0	nt	nt
